{"source": "ChEMBL document CHEMBL3352282", "about": "“Design and synthesis of novel azapeptide activators of apoptosis mediated by caspase-9 in cancer cells” (Bioorg Med Chem Lett, 2014)", "key": {"MDA-MB-231 [1]": {"tested_on": "MDA-MB-231", "assay": "Induction of apoptosis in serum starved human MDA-MB-231 cells assessed as caspase-3 activation at 50 uM after 16 hrs by Western blotting method", "assay_type": "functional, cell-based", "summary_of_the_method": "(§1)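 MDA-MB-231 cells serum-starved 6 h, then exposed to DMSO vehicle, etoposide, AVPI-NH₂ or analogs at one final concentration (50 or 100 µM, per line), harvested; caspase-3 and caspase-9 activation assessed by Western blotting. Quantification as mean ± SEM of three independent experiments.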"}, "MDA-MB-231 [2]": {"tested_on": "MDA-MB-231", "assay": "Induction of apoptosis in serum starved human MDA-MB-231 cells assessed as caspase-9 activation at 50 uM after 16 hrs by Western blotting method", "assay_type": "functional, cell-based", "summary_of_the_method": "as §1"}, "MDA-MB-231 [3]": {"tested_on": "MDA-MB-231", "assay": "Induction of cell death in serum starved human MDA-MB-231 cells at 50 uM after 16 hrs by trypan blue dye exclusion assay", "assay_type": "functional", "summary_of_the_method": "(§2)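 Breast cancer line serum-starved 6 h, then exposed to compound (DMSO vehicle) for 16 h at a final 50 µM or 100 µM. Cells trypsinized, stained with Trypan blue and counted. Cell death expressed as percentage, relative to vehicle. Mean ± SEM of three independent experiments, paired comparison to DMSO control.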"}, "MDA-MB-231 [4]": {"tested_on": "MDA-MB-231", "assay": "Induction of cell death in serum starved human MDA-MB-231 cells at 100 uM after 16 hrs by trypan blue dye exclusion assay", "assay_type": "functional", "summary_of_the_method": "as §2"}, "MDA-MB-231 [5]": {"tested_on": "MDA-MB-231", "assay": "Induction of apoptosis in serum starved human MDA-MB-231 cells assessed as caspase-9 activation after 16 hrs by Western blotting method", "assay_type": "functional, cell-based", "details": "MDA-MB-231, 16 h", "summary_of_the_method": "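MDA-MB-231 cells serum-starved 6 h, treated 16 h across a concentration series (about 12.5–125 µM), harvested; total and cleaved caspase-9 immunoblotted and quantified. Mean ± SEM of two independent experiments; significance versus paired DMSO condition.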"}, "MDA-MB-231 [6]": {"tested_on": "MDA-MB-231", "assay": "Induction of apoptosis in serum starved human MDA-MB-231 cells assessed as caspase-3 activation at 100 uM after 16 hrs by Western blotting method", "assay_type": "functional, cell-based", "summary_of_the_method": "as §1"}, "MDA-MB-231 [7]": {"tested_on": "MDA-MB-231", "assay": "Induction of apoptosis in serum starved human MDA-MB-231 cells assessed as caspase-9 activation at 100 uM after 16 hrs by Western blotting method", "assay_type": "functional, cell-based", "summary_of_the_method": "as §1"}}, "note": "Active and inactive are the calls of the source. The rule behind the calls is not given here.", "data": [{"smiles": "COc1cc([C@@H]2c3cc4c(cc3[C@@H](O[C@@H]3O[C@@H]5CO[C@@H](C)O[C@H]5[C@H](O)[C@H]3O)[C@H]3COC(=O)[C@H]23)OCO4)cc(OC)c1O", "note": "[ETOPOSIDE]", "values": [{"measurement": "Activity", "setting": "MDA-MB-231 [1]", "result": "Active"}, {"measurement": "Activity", "setting": "MDA-MB-231 [2]", "result": "inactive"}, {"measurement": "Activity", "setting": "MDA-MB-231 [3]", "result": 50, "unit": "%"}]}, {"smiles": "C[C@H](N)C(=O)NNC(=O)N1CCC[C@H]1C(=O)NC(c1ccccc1)c1ccccc1", "values": [{"measurement": "Activity", "setting": "MDA-MB-231 [4]", "result": 50, "unit": "%"}, {"measurement": "EC50", "setting": "MDA-MB-231 [5]", "result": 73.4, "unit": "µM"}, {"measurement": "Activity", "setting": "MDA-MB-231 [6]", "result": "Active"}, {"measurement": "Activity", "setting": "MDA-MB-231 [7]", "result": "Active"}, {"measurement": "Activity", "setting": "MDA-MB-231 [3]", "result": "Active"}]}, {"smiles": "C=CCN(NC(=O)[C@H](C)N)C(=O)N1CCC[C@H]1C(=O)NC(c1ccccc1)c1ccccc1", "values": [{"measurement": "Activity", "setting": "MDA-MB-231 [4]", "result": 50, "unit": "%"}, {"measurement": "Activity", "setting": "MDA-MB-231 [6]", "result": "Active"}, {"measurement": "Activity", "setting": "MDA-MB-231 [7]", "result": "Active"}, {"measurement": "Activity", "setting": "MDA-MB-231 [3]", "result": "inactive"}]}, {"smiles": "C#CCN(NC(=O)[C@H](C)N)C(=O)N1CCC[C@H]1C(=O)NC(c1ccccc1)c1ccccc1", "values": [{"measurement": "Activity", "setting": "MDA-MB-231 [4]", "result": 50, "unit": "%"}, {"measurement": "Activity", "setting": "MDA-MB-231 [6]", "result": "Active"}, {"measurement": "Activity", "setting": "MDA-MB-231 [7]", "result": "Active"}, {"measurement": "Activity", "setting": "MDA-MB-231 [3]", "result": "inactive"}]}, {"smiles": "C[C@H](N)C(=O)NN(C)C(=O)N1CCC[C@H]1C(=O)NC(c1ccccc1)c1ccccc1", "values": [{"measurement": "Activity", "setting": "MDA-MB-231 [4]", "result": 50, "unit": "%"}, {"measurement": "Activity", "setting": "MDA-MB-231 [6]", "result": "Active"}, {"measurement": "Activity", "setting": "MDA-MB-231 [7]", "result": "Active"}, {"measurement": "Activity", "setting": "MDA-MB-231 [3]", "result": "Active"}]}, {"smiles": "C[C@H](N)C(=O)NN(Cc1ccccc1)C(=O)N1CCC[C@H]1C(=O)NC(c1ccccc1)c1ccccc1", "values": [{"measurement": "Activity", "setting": "MDA-MB-231 [1]", "result": "Active"}, {"measurement": "Activity", "setting": "MDA-MB-231 [4]", "result": 50, "unit": "%"}, {"measurement": "Activity", "setting": "MDA-MB-231 [2]", "result": "Active"}, {"measurement": "EC50", "setting": "MDA-MB-231 [5]", "result": 50.2, "unit": "µM"}, {"measurement": "Activity", "setting": "MDA-MB-231 [6]", "result": "Active"}, {"measurement": "Activity", "setting": "MDA-MB-231 [7]", "result": "Active"}, {"measurement": "Activity", "setting": "MDA-MB-231 [3]", "result": "Active"}]}]}
